# Key:
# K562 [1] = assay: Antiproliferative activity against human K562 cells after 72 hrs by MTT assay; assay type: functional, cell-based; details: K562, 72 h
# In short: (§1)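 Cells preincubated 24 h at 37 °C, 5% CO₂. Compounds added at several concentrations in medium with 0.1% DMSO for 72 h. MTT (5 mg/mL in PBS) then added for 4 h, and optical density read at 490 nm. IC50 taken from dose-response curves; mean ± SD of at least three independent experiments.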
# KB = assay: Antiproliferative activity against human KB cells after 72 hrs by MTT assay; assay type: functional, cell-based; in short: as §1
# [2] = Drug resistance index, ratio of IC50 for VCR-resistant human K562/VCR cells to IC50 for human K562 cells; assay type: functional
# [3] = Drug resistance index, ratio of IC50 for ADR-resistant human Bel7402/ADR cells to IC50 for human Bel7402 cells; assay type: functional
# In short: (§2)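 Resistant and parental sensitive lines exposed to a range of compound concentrations in medium with 0.1% DMSO for 72 h at 37 °C, 5% CO2, after 24 h pre-culture. MTT added for 4 h, absorbance read at 490 nm. IC50 from dose-response curves, at least three independent experiments. DRI = IC50 resistant / IC50 parental.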
# HCT-8 = assay: Antiproliferative activity against human HCT8 cells after 72 hrs by MTT assay; assay type: functional, cell-based; details: HCT-8, 72 h; in short: as §1
# [4] = Antiproliferative activity against human ADR-resistant Bel7402/ADR cells after 72 hrs by MTT assay; assay type: functional; details: Bel-7402, 72 h; in short: as §1
# Tubulin (Sus scrofa) = Tubulin (Sus scrofa) (UniProt P02554+P02550); assay: Inhibition of [3H]-colchicine binding to biotinylated porcine tubulin at 1 uM after 2 hrs by SPA relative to control; assay type: protein assay
# In short: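 Scintillation proximity assay: 0.08 μM [3H]colchicine incubated with biotinylated porcine tubulin (0.5 μg) and test compound for 2 h at 37 °C in 80 mM PIPES pH 6.8, 1 mM EGTA, 10% glycerol, 1 mM MgCl2, 1 mM GTP. Streptavidin SPA beads then added, and bound radioactivity counted by scintillation counter.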
# Tubulin = Tubulin (Sus scrofa, UniProt P02554+P02550); assay: Inhibition of porcine brain tubulin polymerization preincubated for 30 mins and measured every 2 mins for 60 mins by spectrophotometric analysis
# [5] = Drug resistance index, ratio of IC50 for taxol-resistant human A549/TR cells to IC50 for human A549 cells; assay type: functional; in short: as §2
# K562 [6] = assay: Cell cycle arrest in human K562 cells assessed as accumulation of cells at G1 phase at 2 nM after 48 hrs by propidium iodide staining-based flow cytometric analysis (reference value: 69.57%); assay type: functional
# K562 [7] = assay: Induction of mitochondrial membrane potential loss in human K562 cells assessed as intact mitochondrial membrane at 1 nM after 48 hrs by JC-1 dye-based flow cytometric analysis (RVB = 93.17%)
# K562 [8] = assay: Induction of apoptosis in human K562 cells after 48 hrs by […]-based flow cytometric analysis; assay type: functional, cell-based
# Bel-7402 = assay: Antiproliferative activity against human Bel7402 cells after 72 hrs by MTT assay; assay type: functional, cell-based; details: Bel-7402, 72 h; in short: as §1
# HUVEC [9] = assay: Anti-migratory activity in HUVEC after 24 hrs by inverted microscopic analysis; assay type: functional, cell-based; details: Homo sapiens
# In short: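 Scratch wound made in monolayers with a 200 μL pipette tip, then washed twice with PBS. Medium with 1, 2 or 4 nM compound added. Phase-contrast images taken at 0 h and 24 h, and the migration distance into the wound measured manually.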
# K562 [10] = assay: Cell cycle arrest in human K562 cells assessed as accumulation of cells at G2 phase at 2 nM after 48 hrs by propidium iodide staining-based flow cytometric analysis (reference value: 10.51%); assay type: functional
# K562 [11] = assay: Induction of mitochondrial membrane potential loss in human K562 cells assessed as collapsed mitochondrial membrane at 1 nM after 48 hrs by JC-1 dye-based flow cytometric analysis (RVB = 6.17%)
# [12] = Toxicity in ICR mouse xenografted with […] cells assessed as body weight loss at 20 mg/kg/day, iv for 21 days; assay type: organism-based; details: in vivo, 504 h
# In short: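 H22 cells (1×10^6) implanted s.c. in right flank of male ICR mice (five weeks old), eight per group. Body weight recorded every 2 days during treatment.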
# K562 [13] = assay: Cell cycle arrest in human K562 cells assessed as accumulation of cells at S phase at 2 nM after 48 hrs by propidium iodide staining-based flow cytometric analysis (reference value: 19.93%); assay type: functional
# K562 [14] = assay: Cell cycle arrest in human K562 cells assessed as accumulation of cells at G2 phase at 4 nM after 48 hrs by propidium iodide staining-based flow cytometric analysis (reference value: 10.51%); assay type: functional
# H22 (Mus musculus) = assay: Antitumor activity against mouse H22 cells xenografted in ICR mouse assessed as reduction in tumor weight at 20 mg/kg/day, iv for 21 days relative to control; design: scale not given: the % may be the effect or the level left
# K562 [15] = assay: Induction of apoptosis in human K562 cells at 1 nM after 48 hrs by Annexin-V/propidium iodide staining-based flow cytometric analysis (reference value: 5.96%)
# K562 [16] = assay: Induction of apoptosis in human K562 cells at 2 nM after 48 hrs by Annexin-V/propidium iodide staining-based flow cytometric analysis (reference value: 5.96%)
# K562 [17] = assay: Induction of mitochondrial membrane potential loss in human K562 cells assessed as collapsed mitochondrial membrane at 4 nM after 48 hrs by JC-1 dye-based flow cytometric analysis (RVB = 6.17%)
# K562 [18] = assay: Induction of mitochondrial membrane potential loss in human K562 cells assessed as intact mitochondrial membrane at 2 nM after 48 hrs by JC-1 dye-based flow cytometric analysis (RVB = 93.17%)
# HepG2 = assay: Antiproliferative activity against human HepG2 cells after 72 hrs by MTT assay; assay type: functional, cell-based; details: HepG2, 72 h; in short: as §1
# HUVEC [19] = assay: Anti-vascular activity in HUVEC assessed as inhibition of tube formation after 6 hrs by inverted microscopic analysis; assay type: functional, cell-based; details: Homo sapiens
# In short: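 Matrigel thawed overnight at 4 °C and polymerised at 37 °C for 30 min. HUVECs in DMEM seeded at 50,000 cells/well, then exposed to 1, 2 or 4 nM compound or vehicle for 6 h at 37 °C. Capillary-like tubes photographed under an inverted microscope.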
# HUVEC [20] = assay: Antiproliferative activity against HUVEC at 2 to 4 nM after 6 hrs; assay type: cell-based; details: human, 0.004 µM
# K562 [21] = assay: Cell cycle arrest in human K562 cells assessed as accumulation of cells at S phase at 4 nM after 48 hrs by propidium iodide staining-based flow cytometric analysis (reference value: 19.93%); assay type: functional
# [22] = Drug resistance index, ratio of IC50 for taxol-resistant human HCT8/T cells to IC50 for human HCT8 cells; assay type: functional; in short: as §2
# Tubulin (Sus scrofa), sequence (P02550 whole entry, looked up): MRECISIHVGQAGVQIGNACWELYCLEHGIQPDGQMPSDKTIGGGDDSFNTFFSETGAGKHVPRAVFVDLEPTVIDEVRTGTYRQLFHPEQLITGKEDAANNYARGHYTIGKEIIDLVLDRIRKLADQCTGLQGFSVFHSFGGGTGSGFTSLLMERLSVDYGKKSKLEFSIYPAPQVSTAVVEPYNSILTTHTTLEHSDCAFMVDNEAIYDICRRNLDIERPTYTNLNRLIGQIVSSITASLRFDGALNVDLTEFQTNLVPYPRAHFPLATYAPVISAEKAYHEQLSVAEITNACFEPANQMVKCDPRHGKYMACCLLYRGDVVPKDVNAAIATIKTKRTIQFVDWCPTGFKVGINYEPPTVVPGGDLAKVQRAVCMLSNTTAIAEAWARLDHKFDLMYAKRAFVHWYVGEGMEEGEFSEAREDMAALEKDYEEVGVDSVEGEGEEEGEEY
# Tubulin (Sus scrofa), sequence (P02554 whole entry, looked up): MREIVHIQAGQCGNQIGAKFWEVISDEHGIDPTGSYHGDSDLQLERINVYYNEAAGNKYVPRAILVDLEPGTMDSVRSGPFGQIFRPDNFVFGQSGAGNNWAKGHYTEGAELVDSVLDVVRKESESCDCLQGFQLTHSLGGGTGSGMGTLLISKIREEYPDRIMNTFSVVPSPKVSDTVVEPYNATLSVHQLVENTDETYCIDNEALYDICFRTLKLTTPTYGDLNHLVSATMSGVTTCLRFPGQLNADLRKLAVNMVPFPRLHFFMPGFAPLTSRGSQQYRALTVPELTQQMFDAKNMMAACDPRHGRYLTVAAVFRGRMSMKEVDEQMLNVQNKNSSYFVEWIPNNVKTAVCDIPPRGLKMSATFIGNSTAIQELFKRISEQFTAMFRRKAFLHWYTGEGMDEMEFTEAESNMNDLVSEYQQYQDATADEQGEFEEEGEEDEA
smiles,measurement,setting,value
C=C(c1ccc2c(ccn2CO)c1)c1cc(C)nc2ccccc12,IC50,K562 [1],2 nM
same,IC50,KB,5 nM
same,Ratio IC50,[2],15.5
same,Ratio IC50,[3],6.1
same,IC50,HCT-8,7 nM
same,IC50,[4],61 nM
same,inhibition,Tubulin (Sus scrofa),79.4%
same,IC50,Tubulin,2.09 µM
same,Ratio IC50,[5],13.2
same,Activity,K562 [6],50.63%
same,Activity,K562 [7],70.66%
same,Activity,K562 [8],Dose-dependent effect
same,IC50,Bel-7402,10 nM
same,Activity,HUVEC [9],Dose-dependent effect
same,Activity,K562 [10],16.16%
same,Activity,K562 [11],28.99%
same,Activity,[12],Non-Toxic
same,Activity,K562 [13],33.21%
same,Activity,K562 [14],23.21%
same,Activity,H22 (Mus musculus),57.3%
same,Activity,K562 [15],25.7%
same,Activity,K562 [16],54.9%
same,Activity,K562 [17],73.55%
same,Activity,K562 [18],45.4%
same,IC50,HepG2,6 nM
same,Activity,HUVEC [19],Dose-dependent effect
same,Activity,HUVEC [20],Non-Toxic
same,Activity,K562 [21],31%
same,Ratio IC50,[22],12.6

# Reference: ChEMBL document CHEMBL4411275, “Design, synthesis and biological evaluation of quinoline-indole derivatives as anti-tubulin agents targeting the colchicine binding site” (Eur J Med Chem, 2019)
